Results on 26 compounds are retold here after ChEMBL document CHEMBL1152279 (J Med Chem, 2008).

The target of one assay is Histamine H1 receptor (Cavia porcellus, UniProt P31389). Nature of the assay: Antagonist activity at histamine H1 receptor in guinea pig ileum assessed as inhibition of histamine-induced […]. Particulars: read-out: pA2 (converted). Format: functional, tissue-based.
A further assay has as its target Histamine H2 receptor (Cavia porcellus, UniProt P47747). Description: Agonist activity at histamine H2 receptor in guinea pig spontaneously beating right atrium assessed as positive chronotropic activity. In kind it is functional, tissue-based, Cardiac atrium.
Assay [1] has as its target Histamine H2 receptor (Cavia porcellus) (UniProt P47747). Description: Agonist activity at histamine H2 receptor in guinea pig spontaneously beating right atrium assessed as positive chronotropic activity relative to histamine. In kind it is functional, tissue-based. Particulars: Cardiac atrium.
Assay [2] has as its target Histamine H1 receptor (Homo sapiens) (UniProt P35367). Description: Antagonist activity at histamine H1 receptor in human U373 MG cells assessed as inhibition of histamine-induced intracellular calcium level preincubated for 15 mins prior to histamine challenge. In kind it is functional, cell-based. Particulars: U-373MG ATCC. A digest of the protocol: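 U373-MG human cells expressing H1R, calcium assay. […] KB was derived from IC50 by the Cheng-Prusoff equation. Values are the mean of two experiments.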
(In general: Calcium assays in cells follow changes in intracellular calcium, usually with a dye or a luminescent sensor.)

Chain of Histamine H1 receptor (Homo sapiens) (P35367 whole entry): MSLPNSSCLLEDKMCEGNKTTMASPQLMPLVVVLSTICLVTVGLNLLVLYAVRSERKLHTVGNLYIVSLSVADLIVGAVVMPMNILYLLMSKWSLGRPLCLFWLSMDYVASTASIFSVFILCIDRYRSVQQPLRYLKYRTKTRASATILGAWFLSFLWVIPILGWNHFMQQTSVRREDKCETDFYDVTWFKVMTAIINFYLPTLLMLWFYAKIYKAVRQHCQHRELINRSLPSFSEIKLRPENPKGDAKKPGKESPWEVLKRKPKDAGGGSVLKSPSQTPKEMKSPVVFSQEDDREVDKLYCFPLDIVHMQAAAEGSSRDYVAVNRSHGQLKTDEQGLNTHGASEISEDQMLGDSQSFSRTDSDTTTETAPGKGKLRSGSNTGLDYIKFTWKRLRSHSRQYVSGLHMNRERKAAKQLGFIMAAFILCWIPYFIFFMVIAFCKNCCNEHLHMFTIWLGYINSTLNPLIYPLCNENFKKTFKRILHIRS
Chain of Histamine H2 receptor (Cavia porcellus) (P47747 whole entry): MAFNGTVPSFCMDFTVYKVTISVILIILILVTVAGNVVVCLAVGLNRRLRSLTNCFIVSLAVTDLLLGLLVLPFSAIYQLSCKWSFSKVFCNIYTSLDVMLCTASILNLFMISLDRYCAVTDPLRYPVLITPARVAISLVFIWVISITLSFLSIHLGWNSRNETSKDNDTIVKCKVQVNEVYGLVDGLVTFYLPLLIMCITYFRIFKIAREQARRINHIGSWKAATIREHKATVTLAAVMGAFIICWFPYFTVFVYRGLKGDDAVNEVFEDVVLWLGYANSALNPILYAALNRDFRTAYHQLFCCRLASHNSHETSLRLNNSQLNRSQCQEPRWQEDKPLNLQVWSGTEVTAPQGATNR
Chain of Histamine H2 receptor (P47747 whole entry): as above
Chain of Histamine H1 receptor (P31389 whole entry): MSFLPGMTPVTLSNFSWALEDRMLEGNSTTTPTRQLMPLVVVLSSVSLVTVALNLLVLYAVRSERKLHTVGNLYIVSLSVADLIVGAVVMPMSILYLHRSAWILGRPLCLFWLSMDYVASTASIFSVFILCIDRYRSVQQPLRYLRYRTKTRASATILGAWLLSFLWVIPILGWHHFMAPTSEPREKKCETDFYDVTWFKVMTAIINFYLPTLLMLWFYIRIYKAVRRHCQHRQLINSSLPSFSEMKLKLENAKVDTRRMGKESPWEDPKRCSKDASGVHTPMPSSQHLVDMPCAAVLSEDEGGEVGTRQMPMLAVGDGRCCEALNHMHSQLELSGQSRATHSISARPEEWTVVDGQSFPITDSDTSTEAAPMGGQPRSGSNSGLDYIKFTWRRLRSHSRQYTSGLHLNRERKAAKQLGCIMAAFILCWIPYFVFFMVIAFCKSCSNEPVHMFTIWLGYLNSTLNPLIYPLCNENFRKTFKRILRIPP

For the compound `NC(=NCCCc1cnc[nH]1)NC(=O)CC(c1ccc(F)cc1)c1ccccn1` (stereo unspecified), on Histamine H1 receptor, the Kb was 3720 nM. At Histamine H2 receptor, the EC50 (in general, the concentration at which the effect is half-maximal) is 33.9 nM.
`N=C(NCCCc1c[nH]cn1)NCCC(c1ccc(F)cc1)c1ccccn1` (stereo unspecified): in assay [1], the Activity was 10200% and the Emax (as a rule, the greatest response seen or fitted, relative to the assay's reference) is 100%.
`CC(CC(=O)NC(=N)NCCCc1c[nH]cn1)c1nccs1` (stereo unspecified): in assay [1], the Activity is 2590% and the Emax is 91%. Also, the Kb in assay [2] came to 11100 nM.
Regarding `CC(C(=O)NC(=N)NCCCc1c[nH]cn1)C1CCCCC1` (stereo unspecified), in assay [1], the Activity was 729% and the Emax is 86%. Besides, the Kb in assay [2] is 8800 nM.
As to `NC(=NCCCc1cnc[nH]1)NC(=O)CC(c1ccc(Cl)cc1)c1ccc(Cl)cc1`, at Histamine H2 receptor, the concentration for a half-maximal effect (EC50) was 309 nM.
With `CC(CC(=O)NC(N)=NCCCc1cnc[nH]1)C1CCCCC1` (stereo unspecified), on Histamine H1 receptor, the Kb is 2190 nM. The EC50 on Histamine H2 receptor is 67.6 nM.
As to `N=C(NCCCc1c[nH]cn1)NC(=O)CC(c1ccc(F)c(F)c1)c1nccn1Cc1ccccc1` (stereo unspecified), in assay [1], the Activity turned out to be 251% and the maximum response (Emax) stood at 54%. Moreover, in assay [2], the Kb was found to be 2900 nM. Moreover, the concentration giving a half-maximal response (EC50) at Histamine H2 receptor was 398 nM.
On to `NC(=NCCC(c1ccc(F)cc1)c1ccccn1)NCCCc1cnc[nH]1` (stereo unspecified) [ARPROMIDINE], for which, at Histamine H2 receptor, the 50% effective concentration (EC50) was 9.77 nM.
Consider `NC(=NCCCc1cnc[nH]1)NC(=O)CC(c1ccccc1)c1ccc(F)c(F)c1` (stereo unspecified), for which the half-maximal effective concentration (EC50) on Histamine H2 receptor was 53.7 nM.
For `N=C(NCCCc1c[nH]cn1)NC(=O)CC(c1ccc(F)c(F)c1)c1ncc[nH]1` (stereo unspecified), in assay [1], the Activity was 1030% and the maximum response (Emax) is 100%. Further, the Kb in assay [2] came to 6200 nM.
On to `CC(CC(=O)NC(N)=NCCCc1cnc[nH]1)c1nccs1` (stereo unspecified), for which the EC50 at Histamine H2 receptor is 38.9 nM.
With `N=C(NCCCc1c[nH]cn1)NC(=O)C1CCCCC1`, in assay [1], the Activity is 2090% and the maximum response (Emax) turned out to be 102%. In addition, the Kb in assay [2] amounted to 6000 nM.
As for `N=C(NCCCc1c[nH]cn1)NC(=O)CC(c1ccc(Br)cc1)c1ccc(Br)cc1`, in assay [1], the Activity came to 130% and the Emax turned out to be 60%.
Turning to `N=C(NCCCc1c[nH]cn1)NC(=O)CC(c1ccc(F)cc1)c1ccccn1` (stereo unspecified), in assay [1], the Activity worked out at 2930% and the maximal effect (Emax) was 100%. The Kb in assay [2] amounted to 5200 nM.
For the compound `NC(=NCCCc1cnc[nH]1)NC(=O)C(c1ccccc1)c1ccccc1`, the concentration giving a half-maximal response (EC50) on Histamine H2 receptor was 1050 nM.
Turning to `CC(CC(=O)NC(=N)NCCCc1c[nH]cn1)C1CCCCC1` (stereo unspecified), in assay [1], the Activity was determined as 1470% and the Emax worked out at 101%. The Kb in assay [2] came to 140 nM.
Regarding `NC(=NCCCc1cnc[nH]1)NC(=O)CC(c1ccc(F)c(F)c1)c1ncc[nH]1` (stereo unspecified), the EC50 on Histamine H2 receptor is 97.7 nM.
As to `N=C(NCCCc1c[nH]cn1)NC(=O)CC(c1ccc(Cl)cc1)c1ccc(Cl)cc1`, in assay [1], the Activity came out at 320% and the maximal effect (Emax) came out at 60%.
`N=C(NCCCc1c[nH]cn1)NC(=O)Cc1ccccc1`: in assay [1], the Activity stood at 546% and the Emax worked out at 97%. In assay [2], the Kb came out at 2800 nM.
The like results for `CC(C(=O)NC(=N)NCCCc1c[nH]cn1)c1ccccc1` (stereo unspecified) were, in that order, 28%, 88% and 8800 nM.
Take `N=C(NCCCc1c[nH]cn1)NC(=O)C(c1ccccc1)c1ccccc1`: in assay [1], the Activity was 95% and the Emax is 69%. In assay [2], the Kb is 4000 nM.
Regarding `CC(CC(=O)NC(=N)NCCCc1c[nH]cn1)c1ccccn1` (stereo unspecified), in assay [1], the Activity amounted to 2610% and the maximum response (Emax) amounted to 98%. Also, in assay [2], the Kb is 7400 nM. Besides, the EC50 on Histamine H2 receptor was 38 nM.
For `NC(=NCCCc1cnc[nH]1)NC(=O)CC(c1ccc(Br)cc1)c1ccc(Br)cc1`, the concentration for a half-maximal effect (EC50) at Histamine H2 receptor is 776 nM.
Consider `N=C(NCCCc1c[nH]cn1)NC(=O)CC1CCCCC1`, for which, in assay [1], the Activity was 1000% and the Emax was 95%. For the same compound, the Kb in assay [2] came out at 4300 nM.
Turning to `N=C(NCCCc1c[nH]cn1)NC(=O)CCC1CCCCC1`, in assay [1], the Activity came out at 1610% and the Emax came to 98%. Besides, the Kb in assay [2] is 1600 nM.
Turning to `Cc1[nH]cnc1CSCC(=O)NC(=N)NCCCc1c[nH]cn1`, in assay [1], the Activity came out at 3200% and the Emax turned out to be 101%. Moreover, the Kb in assay [2] worked out at 8500 nM.
